The record followed here is ChEMBL document CHEMBL2062446, “Design of a Potent CB1 Receptor Antagonist Series: Potential Scaffold for Peripherally-Targeted Agents” (ACS Med Chem Lett, 2012).

Each structure is given as a SMILES string.

For one data set, the system named is MDR1. The data set can be described thus: Apparent permeability from apical to basal side of MDCK cells expressing MDR1. Type of data set: ADME, cell-based, Canis lupus familiaris. The conditions noted are these: dog. The procedure, abridged:
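MDCK cells transfected with the MDR1 gene were used to assess whether compounds are MDR1 transporter substrates.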

The nature of data set [1]: 1-Octanol-sodium phosphate buffer partition coefficient, log D of the compound at pH 7.4 after 24 hrs by shake flask method. The class given is physicochemical.

Broadly, the Papp A→B is the apparent permeability from the apical to the basolateral side of a cell layer. For the compound `CC(C)C(=O)N[C@@H]1CCCOc2c1nn(-c1ccccc1Cl)c2-c1ccc(Cl)cc1`, the apparent permeability from apical to basolateral (Papp A→B) in the data set with MDR1 came to 8.4 ×10⁻⁶ cm/s. Take `CCOCC(=O)NC1CCCOc2c1nn(-c1ccccc1Cl)c2-c1ccc(Cl)cc1` (configuration not stated): the Papp A→B with MDR1 is 6.5 ×10⁻⁶ cm/s. Regarding `N#CC1(C(=O)NC2CCCOc3c2nn(-c2ccccc2Cl)c3-c2ccc(Cl)cc2)CC1` (configuration not stated), in the data set on MDR1, the apical-to-basolateral permeability (Papp A→B) stood at 1 ×10⁻⁶ cm/s. For orientation: logD means lipophilicity at a set pH, counting ionised and neutral species. Compound `CC(F)(F)CN1CCOc2c(nn(-c3ccccc3Cl)c2-c2ccc(Cl)cc2)C1=O` came in with a log distribution coefficient (logD) at 24 h in data set [1] of 4.1. The apparent permeability from apical to basolateral (Papp A→B) in the data set on MDR1 was 7.1 ×10⁻⁶ cm/s. With `CC(=O)NC1CCCOc2c1nn(-c1ccccc1Cl)c2-c1ccc(Cl)cc1` (racemic), the Papp A→B with MDR1 came to 14.1 ×10⁻⁶ cm/s. Take `CCC(=O)NC1CCCOc2c1nn(-c1ccccc1Cl)c2-c1ccc(Cl)cc1` (racemic): in the data set with MDR1, the Papp A→B turned out to be 12.1 ×10⁻⁶ cm/s. Turning to `CC(C)C(=O)NC1CCCOc2c1nn(-c1ccccc1Cl)c2-c1ccc(Cl)cc1` (racemic), the Papp A→B with MDR1 amounted to 6.9 ×10⁻⁶ cm/s. On the same count and under the same terms, the figure for `O=C(NC1CCCOc2c1nn(-c1ccccc1Cl)c2-c1ccc(Cl)cc1)C1CCOCC1` (racemic) is 6.8 ×10⁻⁶ cm/s; for `COCC(=O)NC1CCCOc2c1nn(-c1ccccc1Cl)c2-c1ccc(Cl)cc1` (racemic) it is 9.1 ×10⁻⁶ cm/s; for `COC(=O)NC1CCCOc2c1nn(-c1ccccc1Cl)c2-c1ccc(Cl)cc1` (racemic) it is 9.1 ×10⁻⁶ cm/s. Still for that read-out and setting: the figure for `CCNC(=O)NC1CCCOc2c1nn(-c1ccccc1Cl)c2-c1ccc(Cl)cc1` (racemic) is 6.3 ×10⁻⁶ cm/s; for `O=C(NC1CCCOc2c1nn(-c1ccccc1Cl)c2-c1ccc(Cl)cc1)c1ccon1` (racemic) it is 6.6 ×10⁻⁶ cm/s; for `O=C(NC1CCCOc2c1nn(-c1ccccc1Cl)c2-c1ccc(Cl)cc1)c1ccno1` (racemic) it is 3.2 ×10⁻⁶ cm/s.

For `O=C(NC1CCCOc2c1nn(-c1ccccc1Cl)c2-c1ccc(Cl)cc1)c1cnon1` (racemic), in the data set on MDR1, the apparent permeability from apical to basolateral (Papp A→B) stood at 3 ×10⁻⁶ cm/s. Same read-out and setting: the value for `CS(=O)(=O)CC(=O)NC1CCCOc2c1nn(-c1ccccc1Cl)c2-c1ccc(Cl)cc1` (racemic) was 2.7 ×10⁻⁶ cm/s; that for `O=C1CCCN1C1CCCOc2c1nn(-c1ccccc1Cl)c2-c1ccc(Cl)cc1` (racemic) was 11.2 ×10⁻⁶ cm/s.
